Data taken from ChEMBL document CHEMBL1127799, “Derivatives of a novel cyclopeptolide. 1. Synthesis, antifungal activity, and structure-activity relationships” (1994).
In brackets after ≈: the same amount, converted by molar mass.

Columns and labels:
Assay type in all cases: functional
Candida tropicalis [1] = test: Tested for minimum inhibitory concentration against Candida tropicalis 43 (C.t) at pH of 6.5.
Procedure, shortened: (§1)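 Broth microdilution in malt extract broth, initial pH 4.5 or 6.5, with 1×10^3 CFU per 0.2 mL well of thawed stored cultures. Compound stocks were made in 5% DMSO/0.2% Tween 80 and diluted to final 0.05–100 μg/mL. Plates were incubated 48 h at 30 °C and read macroscopically. MIC was the lowest concentration with no detectable growth. Vehicle-only wells served as controls.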

[2] = tested on: Meyerozyma guilliermondii; test: Tested for minimum inhibitory concentration against Candida guilliermondii 80 (C.g) at pH of 6.5.; procedure, shortened: as §1
Pichia kudriavzevii [3] = test: Tested for minimum inhibitory concentration against Candida krusei 132 (C.k) at pH of 4.5.; procedure, shortened: as §1
[4] = tested on: Meyerozyma guilliermondii; test: Tested for minimum inhibitory concentration against Candida guilliermondii 80 (C.g) at pH of 4.5.; procedure, shortened: as §1
Candida albicans [5] = test: Tested for minimum inhibitory concentration against Candida albicans 124 (Candida albicans) at pH of 6.5.; procedure, shortened: as §1
Candida albicans [6] = test: Tested for minimum inhibitory concentration against Candida albicans 124 (Candida albicans) at pH of 4.5.; procedure, shortened: as §1
Candida tropicalis [7] = test: Tested for minimum inhibitory concentration against Candida tropicalis 43 (C.t) at pH of 4.5.; procedure, shortened: as §1
Pichia kudriavzevii [8] = test: Tested for minimum inhibitory concentration against Candida krusei 132 (C.k) at pH of 6.5.; procedure, shortened: as §1

Row | MIC (Candida tropicalis [1]) [µg/mL] | MIC [2] [µg/mL] | MIC (Pichia kudriavzevii [3]) [µg/mL] | MIC [4] [µg/mL] | MIC (Candida albicans [5]) [µg/mL] | MIC (Candida albicans [6]) [µg/mL] | MIC (Candida tropicalis [7]) [µg/mL] | MIC (Pichia kudriavzevii [8]) [µg/mL] | Compound
1 | > 100 | > 100 | > 100 | > 100 | > 100 | > 100 | > 100 | > 100 | CC[C@@H](C)[C@H]1C(=O)NCC(=O)N(C)[C@@H](C(C)C)C(=O)N[C@@H](Cc2ccc(OC)cc2)C(=O)O[C@H](C)C(=O)N2CCCC[C@H]2C(=O)N(C)[C@@H](C(C)C)C(=O)N[C@@H](C(C)C)C(=O)N(C)[C@@H](CC(=O)NC[Si](C)(C)C)C(=O)N(C)[C@@H]([C@@H](C)CC)C(=O)N1C
2 | 25 (≈ 22.2 µM) | 25 (≈ 22.2 µM) | 25 (≈ 22.2 µM) | 6.25 (≈ 5.55 µM) | 6.25 (≈ 5.55 µM) | 3.13 (≈ 2.78 µM) | 6.25 (≈ 5.55 µM) | 50 (≈ 44.4 µM) | CC[C@@H](C)[C@H]1C(=O)NCC(=O)N(C)[C@@H](C(C)C)C(=O)N[C@@H](Cc2ccc(OC)cc2)C(=O)N[C@@H](C)C(=O)N2CCCC[C@H]2C(=O)N(C)[C@@H](C(C)C)C(=O)N[C@@H](C(C)C)C(=O)N(C)[C@@H](CC(=O)O)C(=O)N(C)[C@@H]([C@@H](C)CC)C(=O)N1C
3 | > 100 | > 100 | > 100 | > 100 | > 100 | > 100 | > 100 | > 100 | CC[C@@H](C)[C@H]1C(=O)NCC(=O)N(C)[C@@H](C(C)C)C(=O)N[C@@H](Cc2ccc(OC)cc2)C(=O)O[C@H](C)C(=O)N2CCCC[C@H]2C(=O)N(C)[C@@H](C(C)C)C(=O)N[C@@H](C(C)C)C(=O)N(C)[C@@H](CCN=[N+]=[N-])C(=O)N(C)[C@@H]([C@@H](C)CC)C(=O)N1C
4 | > 100 | > 100 | > 100 | > 100 | > 100 | > 100 | > 100 | > 100 | CC[C@@H](C)[C@H]1C(=O)NCC(=O)N(C)[C@@H](C(C)C)C(=O)N[C@@H](Cc2ccc(OC)cc2)C(=O)O[C@H](C)C(=O)N2CCCC[C@H]2C(=O)N(C)[C@@H](C(C)C)C(=O)N[C@@H](C(C)C)C(=O)N(C)[C@@H](CC(=O)NCCN(C)C)C(=O)N(C)[C@@H]([C@@H](C)CC)C(=O)N1C
5 | > 100 | > 100 | > 100 | > 100 | > 100 | > 100 | > 100 | > 100 | CC[C@@H](C)[C@H]1C(=O)NCC(=O)N(C)[C@@H](C(C)C)C(=O)N[C@@H](Cc2ccc(OC)cc2)C(=O)O[C@H](C)C(=O)N2CCCC[C@H]2C(=O)N(C)[C@@H](C(C)C)C(=O)N[C@@H](C(C)C)C(=O)N(C)[C@@H](CCCl)C(=O)N(C)[C@@H]([C@@H](C)CC)C(=O)N1C
6 | > 100 | > 100 | > 100 | > 100 | > 100 | > 100 | > 100 | > 100 | CC[C@@H](C)[C@H]1C(=O)NCC(=O)N(C)[C@@H](C(C)C)C(=O)N[C@@H](Cc2ccc(OC)cc2)C(=O)O[C@H](C)C(=O)N2CCCC[C@H]2C(=O)N(C)[C@@H](C(C)C)C(=O)N[C@@H](C(C)C)C(=O)N(C)[C@@H](CCOC(=O)c2ccccc2C(=O)O)C(=O)N(C)[C@@H]([C@@H](C)CC)C(=O)N1C
7 | > 100 | > 100 | > 100 | > 100 | 50 (≈ 43.3 µM) | 12.5 (≈ 10.8 µM) | 100 (≈ 86.6 µM) | > 100 | CC[C@@H](C)[C@H]1C(=O)NCC(=O)N(C)[C@@H](C(C)C)C(=O)N[C@@H](Cc2ccc(OC)cc2)C(=O)O[C@H](C)C(=O)N2CCCC[C@H]2C(=O)N(C)[C@@H](C(C)C)C(=O)N[C@@H](C(C)C)C(=O)N(C)[C@@H](CCOC(C)=O)C(=O)N(C)[C@@H]([C@@H](C)CC)C(=O)N1C
8 | > 100 | > 100 | > 100 | > 100 | > 100 | > 100 | > 100 | > 100 | CC[C@@H](C)[C@H]1C(=O)NCC(=O)N(C)[C@@H](C(C)C)C(=O)N[C@@H](Cc2ccc(OCc3ccc(Br)cc3)cc2)C(=O)O[C@H](C)C(=O)N2CCCC[C@H]2C(=O)N(C)[C@@H](C(C)C)C(=O)N[C@@H](C(C)C)C(=O)N(C)[C@@H](CC(=O)O)C(=O)N(C)[C@@H]([C@@H](C)CC)C(=O)N1C
9 | 25 (≈ 22.2 µM) | 100 (≈ 88.8 µM) | 25 (≈ 22.2 µM) | 12.5 (≈ 11.1 µM) | 12.5 (≈ 11.1 µM) | 3.13 (≈ 2.78 µM) | 6.25 (≈ 5.55 µM) | 50 (≈ 44.4 µM) | CC[C@@H](C)[C@H]1C(=O)NCC(=O)N(C)[C@@H](C(C)C)C(=O)N[C@@H](Cc2ccc(OC)cc2)C(=O)O[C@@H](C)C(=O)N2CCCC[C@H]2C(=O)N(C)[C@@H](C(C)C)C(=O)N[C@@H](C(C)C)C(=O)N(C)[C@@H](CC(=O)O)C(=O)N(C)[C@@H]([C@@H](C)CC)C(=O)N1C
10 | > 100 | > 100 | > 100 | > 100 | > 100 | 100 (≈ 94 µM) | > 100 | > 100 | CC[C@@H](C)[C@H]1C(=O)NCC(=O)N(C)[C@@H](C(C)C)C(=O)N[C@@H](CC(=O)O)C(=O)O[C@H](C)C(=O)N2CCCC[C@H]2C(=O)N(C)[C@@H](C(C)C)C(=O)N[C@@H](C(C)C)C(=O)N(C)[C@@H](CC(=O)O)C(=O)N(C)[C@@H]([C@@H](C)CC)C(=O)N1C
11 | > 100 | > 100 | > 100 | 25 (≈ 21.4 µM) | 100 (≈ 85.4 µM) | 12.5 (≈ 10.7 µM) | 25 (≈ 21.4 µM) | > 100 | CC[C@@H](C)[C@H]1C(=O)NCC(=O)N(C)[C@@H](C(C)C)C(=O)N[C@@H](Cc2ccc(OCC(=O)O)cc2)C(=O)O[C@H](C)C(=O)N2CCCC[C@H]2C(=O)N(C)[C@@H](C(C)C)C(=O)N[C@@H](C(C)C)C(=O)N(C)[C@@H](CC(=O)O)C(=O)N(C)[C@@H]([C@@H](C)CC)C(=O)N1C
12 | 100 (≈ 86.8 µM) | 100 (≈ 86.8 µM) | 100 (≈ 86.8 µM) | 100 (≈ 86.8 µM) | 6.25 (≈ 5.42 µM) | 3.13 (≈ 2.72 µM) | 100 (≈ 86.8 µM) | > 100 | C=CCOc1ccc(C[C@@H]2NC(=O)[C@H](C(C)C)N(C)C(=O)CNC(=O)[C@H]([C@H](C)CC)N(C)C(=O)[C@H]([C@@H](C)CC)N(C)C(=O)[C@H](CC(=O)O)N(C)C(=O)[C@H](C(C)C)NC(=O)[C@H](C(C)C)N(C)C(=O)[C@@H]3CCCCN3C(=O)[C@@H](C)OC2=O)cc1
13 | > 100 | > 100 | > 100 | > 100 | > 100 | > 100 | > 100 | > 100 | CC[C@@H](C)[C@H]1C(=O)NCC(=O)N(C)[C@@H](C(C)C)C(=O)N[C@@H](Cc2ccc(OC)cc2)C(=O)O[C@H](C)C(=O)N2CCCC[C@H]2C(=O)N(C)[C@@H](C(C)C)C(=O)N[C@@H](C(C)C)C(=O)N(C)[C@@H](CC(=O)Nc2ccc(Br)cc2)C(=O)N(C)[C@@H]([C@@H](C)CC)C(=O)N1C
14 | > 100 | > 100 | > 100 | > 100 | > 100 | > 100 | > 100 | > 100 | CCCCCCCCOC(=O)C[C@H]1C(=O)N(C)[C@@H]([C@@H](C)CC)C(=O)N(C)[C@@H]([C@H](C)CC)C(=O)NCC(=O)N(C)[C@@H](C(C)C)C(=O)N[C@@H](Cc2ccc(OC)cc2)C(=O)O[C@H](C)C(=O)N2CCCC[C@H]2C(=O)N(C)[C@@H](C(C)C)C(=O)N[C@@H](C(C)C)C(=O)N1C
15 | > 100 | > 100 | > 100 | > 100 | > 100 | > 100 | > 100 | > 100 | CC[C@@H](C)[C@H]1C(=O)NCC(=O)N(C)[C@@H](C(C)C)C(=O)N[C@@H](Cc2ccc(OC)cc2)C(=O)O[C@H](C)C(=O)N2CCCC[C@H]2C(=O)N(C)[C@@H](C(C)C)C(=O)N[C@@H](C(C)C)C(=O)N(C)[C@@H](CC(=O)OC(C)(C)C)C(=O)N(C)[C@@H]([C@@H](C)CC)C(=O)N1C
16 | > 100 | > 100 | > 100 | > 100 | 100 (≈ 88.9 µM) | 25 (≈ 22.2 µM) | > 100 | > 100 | CC[C@@H](C)[C@H]1C(=O)NCC(=O)N(C)[C@@H](C(C)C)C(=O)N[C@@H](Cc2ccc(OC)cc2)C(=O)N[C@H](C)C(=O)N2CCCC[C@H]2C(=O)N(C)[C@@H](C(C)C)C(=O)N[C@@H](C(C)C)C(=O)N(C)[C@@H](CC(=O)O)C(=O)N(C)[C@@H]([C@@H](C)CC)C(=O)N1C
17 | > 100 | > 100 | > 100 | > 100 | > 100 | > 100 | > 100 | > 100 | CC[C@H](C)[C@H]1C(=O)NCC(=O)N(C)[C@@H](C(C)C)C(=O)N[C@@H](Cc2ccc(OC)cc2)C(=O)N[C@@H](C)C(=O)N[C@@H](C)C(=O)N2CCCC[C@H]2C(=O)N(C)[C@@H](C(C)C)C(=O)N[C@@H](C(C)C)C(=O)N(C)[C@@H](CC(=O)O)C(=O)N(C)[C@@H]([C@@H](C)CC)C(=O)N1C
18 | – | – | > 100 | > 100 | – | > 100 | > 100 | – | CC[C@H](C)[C@H]1C(=O)NCC(=O)N(C)[C@@H](C(C)C)C(=O)N[C@@H](Cc2ccc(OC)cc2)C(=O)N[C@@H](C)C(=O)N[C@H](C)C(=O)N2CCCC[C@H]2C(=O)N(C)[C@@H](C(C)C)C(=O)N[C@@H](C(C)C)C(=O)N(C)[C@@H](CC(=O)OC(C)(C)C)C(=O)N(C)[C@@H]([C@@H](C)CC)C(=O)N1C
